Only some compounds are listed: those with a hit (about 1% of all), similar ones and a draw of the others.
T cell HTS = T cell immune modulators affecting CD8 T cell-vesicle binding | 330,000 tested, 0.068% active | AID 2052 | 2C CD8+ T cell-vesicle binding, flow cytometry; active compounds read low | response (vesicle binding), % at 7 µM;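 active = response, share of CD8 T cells binding vesicles, and their 90th percentile fluorescence all below set limits, cut at about 80% in these data, passing the limit was not always enough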;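 also: values below 100% mean blocked vesicle binding to the CD8+ T cells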
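Material: murine 2C transgenic CD8+ T lymphocytes / Also added: QL9-peptide-loaded Drosophila micro-vesicles bearing Ld, ICAM-1 and B7-1 / Schedule: binding step 1.5 h, 37 °C, antibody labelling 20 min, ice / Signal: flow cytometry, PE anti-B7-1 (FL2) versus Alexa647 anti-CD8 (FL8), PFA-fixed / Evaluation: percent CD8+ FL2 mean versus row control / Benchmarks: naked versus QL9-loaded vesicles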
NLRP3 yeast inh = inhibitors of NALP3 inflammasome in yeast; Yeast reconstituted NLRP3/ASC/caspase-1, beta-gal luminescence, 24 h; inhibition, % at 10 µM; 330,000 tested, 0.39% active; AID 2825;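 active = inhibition of 50% or more; inactive = inhibition below 50%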
NALP1 inh = blocks the NALP1 inflammasome reconstituted in yeast. S. cerevisiae NALP1/ASC/caspase-1 growth, X-gal OD620, 72 h. inhibition, % at 10 µM. 280,000 tested, 0.61% active; in the data active = inhibition mostly above about 24%, no sharp cut-off; inactive = mostly below about 32%
A1 inh = inhibitors of the anti-apoptotic protein A1, read as caspase activation; AID 2462; caspase activation, % (no concentration beside the values); MEF A1-2A-BIM cells, Caspase-Glo 3/7 luminescence, 3 h; percent of clofoctol response, vehicle zero; 330,000 tested, 0.066% active;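 active = over half of replicate activation scores above 10%, or exactly half above 10 with the replicate mean above 10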
NALP3 yeast conf = confirmation of NALP3 inhibitors in yeast; 1,300 tested, 81% active; yeast expressing human NALP3, luminescence; inhibition, % at 10 µM; shares compounds with NLRP3 yeast inh; in the data active = inhibition above about 48%
Casp1 ASC ctr = active in yeast caspase-1-ASC counter-screen for NALP3 inhibitors | shares compounds with NLRP3 yeast inh | yeast expressing Caspase-1-ASC, luminescence counter screen | inhibition, % at 10 µM | 1,000 tested, 66% active | AID 488784
NALP3 retest = yeast NALP3 inhibition, confirmed on retest; shares compounds with NLRP3 yeast inh; yeast expressing human NALP3, luminescence read-out; inhibition, % at 10 µM; 1,000 tested, 53% active; AID 488794
Each line names hits and unclear results; the compound was inactive in the other large screens (follow-up assays come after a bar, where shown). Rule as the data show it, unless noted: active = inhibition above about 50%; inactive = the rest.

Cc1cc(N/N=C/c2ccc(F)cc2)nc(-n2nc(C)cc2C)n1	none
O=C(COC(=O)CN1C(=O)C2CCCCC2C1=O)Nc1cc(F)ccc1F (stereo not given)	none (no result: T cell HTS, NALP1 inh, A1 inh)
C=CCn1c(NCc2cc(C)ccc2O)nc2ccccc21	none
COC1(OC)N=C(N)C2(C#N)C(c3ccc(F)cc3)C12C#N (stereo not given)	none (no result: NALP1 inh)
Cc1ccccc1C(=O)Nc1nnc(-c2ccco2)s1	NLRP3 yeast inh 62.1 | NALP3 yeast conf 48.9 | Casp1 ASC ctr inactive | NALP3 retest inactive
Cc1nc(-c2ccccn2)nc(N(C)c2ccccc2)c1Cl	none
CCCCN1C(=O)N(c2ccccc2Cl)C(C)(O)CC1(C)C (stereo not given)	none
Cc1ccc(OCCn2c(=S)[nH]c3ccccc32)c(C(C)C)c1	NLRP3 yeast inh 75 | NALP3 yeast conf 81 | Casp1 ASC ctr 56 | NALP3 retest inactive
CC(NS(=O)(=O)c1ccc(Br)s1)c1ccccc1 (stereo not given)	none
CCCN(CC(=O)Nc1ccccc1OC)C(=O)c1cc(-c2ccccc2)nn1-c1ccccc1	none (no result: NALP1 inh)
COCCNS(=O)(=O)c1ccc(Cl)c(C(=O)NC2CCN(Cc3ccccc3)CC2)c1	none
COc1ccc2cc(-c3ccccc3)c(=O)oc2c1	NLRP3 yeast inh 63.4 | NALP3 yeast conf 75.0 | Casp1 ASC ctr 67.8 | NALP3 retest 63.4
Clc1cncc(Cl)c1N/N=C/c1ccncc1	NLRP3 yeast inh 65 | NALP3 yeast conf inactive
CCSC1(SCC)N=C(N)C2(C#N)C(c3ccc(F)cc3)C12C#N (stereo not given)	NLRP3 yeast inh 59 | NALP3 yeast conf 50 | Casp1 ASC ctr 65 | NALP3 retest inactive
O=C(Nc1nnc(CCc2ccccc2)s1)c1ccccc1	NLRP3 yeast inh 51.0 | NALP3 yeast conf 70.3 | Casp1 ASC ctr inactive | NALP3 retest inactive
O=C(Oc1c(CN2CCOCC2)cc(Cl)c2cccnc12)c1cccs1	none
Cc1ccnc2nc(C(=O)OCC(=O)N(CC(C)C)C3CCS(=O)(=O)C3)nn12 (stereo not given)	none (no result: NALP1 inh)
OC(CN1C2=NCCN2c2ccccc21)c1ccc2c(c1)OCO2 (stereo not given)	NLRP3 yeast inh 57.2 | NALP3 yeast conf 82.0 | Casp1 ASC ctr inactive | NALP3 retest inactive
CC(=O)Oc1c(I)cc(I)cc1C(=O)Nc1ccc(Cl)cc1	NLRP3 yeast inh 59.8 | NALP3 yeast conf 77.0 | Casp1 ASC ctr inactive | NALP3 retest 57.6
COCc1cc(N2CCOCC2)nc(SCc2ccc(Cl)cc2)n1	NLRP3 yeast inh 58 | NALP3 yeast conf 47 | Casp1 ASC ctr 68 | NALP3 retest inactive
CCN1CCN(Cc2c(O)ccc3c2O/C(=C\C=C\c2ccccc2)C3=O)CC1	none
O=C(NC(Nc1nc2ccc([N+](=O)[O-])cc2s1)(C(F)(F)F)C(F)(F)F)c1ccccc1Cl	NLRP3 yeast inh 74, NALP1 inh 105 | NALP3 yeast conf 94 | Casp1 ASC ctr 87 | NALP3 retest 94
CCOc1ccc(C(=O)CCc2nc3ccccc3s2)cc1	NLRP3 yeast inh 67 | NALP3 yeast conf 67 | Casp1 ASC ctr 65 | NALP3 retest 60
CC(O)/C=C/c1ccc2ccccc2n1 (stereo not given)	NLRP3 yeast inh 50 | NALP3 yeast conf 70 | Casp1 ASC ctr inactive | NALP3 retest inactive
O=C(COc1ccccc1/C=C1\SC(=S)NC1=O)Nc1ccc(F)cc1	none (no result: NALP1 inh)
O=C(O)c1ccc(NC(=S)NC(=O)c2ccc(-c3ccc(Br)cc3)o2)cc1	none (no result: NLRP3 yeast inh)
N#Cc1ccccc1NC(=O)COc1ccccc1C(=O)Nc1ccccc1	none (no result: NALP1 inh)
O=C(NNC(=S)Nc1ccc(Br)cc1)c1cccnc1	NLRP3 yeast inh 52.6 | NALP3 yeast conf 50.4
Cc1ccc(S(=O)(=O)CC(=O)Nc2nc(C(C)(C)C)cs2)cc1	NLRP3 yeast inh 50.6 | NALP3 yeast conf 73.3 | Casp1 ASC ctr 60.6 | NALP3 retest inactive
O=C1c2sc3nc4ccccc4n3c2C(=O)N1c1ccccc1Cl	NLRP3 yeast inh 51.9 | NALP3 yeast conf 52.0 | Casp1 ASC ctr inactive | NALP3 retest inactive
Cc1cccc(NC(=O)c2ccc(S(=O)(=O)N3CCCCC3)cc2)c1	NLRP3 yeast inh 52.0 | NALP3 yeast conf 60.0 | Casp1 ASC ctr 59.9 | NALP3 retest 51.9

Compound activity deposited in PubChem BioAssay by several laboratories.
